Measured values from ChEMBL document CHEMBL1275392, “Assessment of chemoselective neoglycosylation methods using chlorambucil as a model” (2010).

Columns and labels:
Format in all cases: functional
MCF7 [1] = test: Growth inhibition of human MCF7 cells at 10 uM after 7 days by celltiter-glo assay; conditions: MCF7, 168 h, read-out: GI
HCT-15 [2] = test: Ratio of compound GI50 to chlorambucil GI50 for human HCT15 cells
HT-29 = test: Growth inhibition of human HT-29 cells at 10 uM after 7 days by celltiter-glo assay; conditions: HT-29, 168 h, read-out: GI
Malme-3M = test: Growth inhibition of human MALME-3M cells after 7 days by celltiter-glo assay; conditions: 168 h
KM12 = test: Growth inhibition of human KM12 cells after 7 days by celltiter-glo assay; conditions: KM12, 168 h
MDA-MB-231 = test: Growth inhibition of human MDA-MB-231 cells after 7 days by celltiter-glo assay; conditions: MDA-MB-231, 168 h
SF-268 = test: Growth inhibition of human SF268 cells at 10 uM after 7 days by celltiter-glo assay; conditions: SF-268, 168 h, read-out: GI
SR = test: Growth inhibition of human SR cells at 10 uM after 7 days by celltiter-glo assay; conditions: 168 h, read-out: GI
HCT-15 [3] = test: Growth inhibition of human HCT15 cells after 7 days by celltiter-glo assay; conditions: HCT-15, 168 h
[4] = Growth inhibition of human Hs 578T cells at 10 uM after 7 days by celltiter-glo assay; conditions: 168 h, read-out: GI
NCI-H23 = test: Growth inhibition of human NCI-H23 cells after 7 days by celltiter-glo assay; conditions: NCI-H23, 168 h
[5] = Growth inhibition of human p53 deficient H1299 cells after 7 days by celltiter-glo assay; conditions: NCI-H1299, 168 h
In short: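 Cells seeded at 500 per well in 384-well plates. Compounds came from 30 mM DMSO stocks, serially diluted and tested in quadruplicate. Incubation was 7 d at 37 °C under 5% CO2. Calcein AM (10 μM) and EthD-1 were added, followed by a fluorescence read. CellTiter-Glo lysis was then done for 10 min at room temperature, with a luminescence read. GI50 came from curve fitting.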

PC-3 [6] = test: Growth inhibition of human PC3 cells after 7 days by celltiter-glo assay; conditions: PC-3, 168 h
HOP-92 [7] = test: Growth inhibition of human HOP92 cells after 7 days by celltiter-glo assay; conditions: HOP-92, 168 h
OVCAR-3 = test: Growth inhibition of human OVCAR-3 cells at 10 uM after 7 days by celltiter-glo assay; conditions: OVCAR-3, 168 h, read-out: GI
OVCAR-8 = test: Growth inhibition of human OVCAR8 cells after 7 days by celltiter-glo assay; conditions: OVCAR-8, 168 h
SNB-75 = test: Growth inhibition of human SNB75 cells at 10 uM after 7 days by celltiter-glo assay; conditions: SNB-75, 168 h, read-out: GI
LOX IMVI = test: Growth inhibition of human LOXIMVI cells at 10 uM after 7 days by celltiter-glo assay; conditions: 168 h, read-out: GI
HOP-62 = test: Growth inhibition of human HOP62 cells at 10 uM after 7 days by celltiter-glo assay; conditions: HOP-62, 168 h, read-out: GI
TK-10 = test: Growth inhibition of human TK10 cells after 7 days by celltiter-glo assay; conditions: TK-10, 168 h
DU-145 = test: Growth inhibition of human DU145 cells at 10 uM after 7 days by celltiter-glo assay; conditions: DU-145, 168 h, read-out: GI
A549 = test: Growth inhibition of human A549 cells expressing p53 after 7 days by celltiter-glo assay; conditions: A549, 168 h
BT-549 = test: Growth inhibition of human BT549 cells after 7 days by celltiter-glo assay; conditions: BT-549, 168 h
HOP-92 [8] = test: Growth inhibition of human HOP92 cells at 10 uM after 7 days by celltiter-glo assay; conditions: HOP-92, 168 h, read-out: GI
MCF7 [9] = test: Growth inhibition of human MCF7 cells after 7 days by celltiter-glo assay; conditions: MCF7, 168 h
PC-3 [10] = test: Growth inhibition of human PC3 cells at 10 uM after 7 days by celltiter-glo assay; conditions: PC-3, 168 h, read-out: GI

## CON(CCCc1ccc(N(CCCl)CCCl)cc1)C1OC[C@@H](O)[C@@H]1O (stereo partly specified)
MCF7 [1]
  inhibition of growth at 10 µM: 32.4%
HCT-15 [2]
  RatioGI50: 15
HT-29
  inhibition of growth at 10 µM: 70.7%
Malme-3M
  GI50: 20.2 µM
KM12
  GI50: 30 µM
MDA-MB-231
  GI50: 1390 nM
SF-268
  inhibition of growth at 10 µM: 67.8%
SR
  inhibition of growth at 10 µM: 48.7%
HCT-15 [3]
  GI50: 530 nM
[4]
  inhibition of growth at 10 µM: 139%
NCI-H23
  GI50: 7.15 µM
[5]
  GI50: 370 nM
PC-3 [6]
  GI50: 11.7 µM
HOP-92 [7]
  GI50: 4.03 µM
OVCAR-3
  inhibition of growth at 10 µM: 85.3%
OVCAR-8
  GI50: 9.13 µM
SNB-75
  inhibition of growth at 10 µM: 66.7%
LOX IMVI
  inhibition of growth at 10 µM: 54.8%
HOP-62
  inhibition of growth at 10 µM: 73.2%
TK-10
  GI50: 31.7 µM
DU-145
  inhibition of growth at 10 µM: 56.8%
A549
  GI50: 1100 nM
BT-549
  GI50: 13.4 µM
HOP-92 [8]
  inhibition of growth at 10 µM: 58.8%
MCF7 [9]
  GI50: 1800 nM
PC-3 [10]
  inhibition of growth at 10 µM: 72.5%
